ChEMBL document CHEMBL4610036, “Discovery of small molecule antagonists of chemokine receptor CXCR6 that arrest tumor growth in SK-HEP-1 mouse xenografts as a model of hepatocellular carcinoma” (Bioorg Med Chem Lett, 2020)
Calls of active or inactive are those of the source. The calls are words filed in the database; no cut-off is given here.

Assays:
[1] = biological target: T1, C-X-C chemokine receptor type 6 (Homo sapiens, UniProt O00574); test: Antagonist activity at Prolink-tagged human CXCR6 receptor assessed as inhibition of CXCL16-induced beta-arrestin recruitment by DiscoveRx cell based assay
Target sequence in this assay (O00574 whole entry): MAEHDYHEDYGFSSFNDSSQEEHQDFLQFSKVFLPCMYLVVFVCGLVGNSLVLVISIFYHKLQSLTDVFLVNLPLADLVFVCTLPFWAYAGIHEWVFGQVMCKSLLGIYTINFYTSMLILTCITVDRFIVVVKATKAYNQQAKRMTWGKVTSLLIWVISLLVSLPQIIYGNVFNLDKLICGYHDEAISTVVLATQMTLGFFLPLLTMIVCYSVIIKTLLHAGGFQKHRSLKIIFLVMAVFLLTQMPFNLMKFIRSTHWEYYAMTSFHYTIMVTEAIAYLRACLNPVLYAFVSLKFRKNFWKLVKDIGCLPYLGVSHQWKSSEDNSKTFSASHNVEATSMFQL

[2] = biological target: T1, C-X-C chemokine receptor type 6; test: Antagonist activity at Prolink-tagged human CXCR6 receptor assessed as inhibition of CXCL16-induced beta-arrestin recruitment by DiscoveRx cell based assay relative to control; set-up: concentration or dose not given beside the values
Outline: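 CXCR6 β-arrestin cells in assay media without G418/hygromycin, 800 cells/well, grown overnight at 37 °C; compounds added acoustically (DMSO ≤0.3%), then 20 nM CXCL16 (final) for 90 min at 37 °C. PathHunter luminescence read. Normalized between CXCL16-alone and no-ligand wells; four-parameter fit with Hill slope fixed at 1; at least two runs on different days, averaged pIC50 ± SD.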
Target sequence in this assay (O00574 whole entry, looked up): as the sequence (O00574 whole entry) above

[3] = biological target: T1, C-X-C chemokine receptor type 6; test: Antagonist activity at Prolink-tagged human CXCR6 receptor assessed as inhibition of forskolin-induced cAMP accumulation by DiscoveRx cell based assay; format: functional
Outline: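 Lance Ultra TR-FRET cAMP assay in CXCR6 β-arrestin cells, 500 cells/well in OptiMEM/2% FBS, grown overnight. Compound added, then forskolin (2.5 mM stock) in HBSS/HEPES/BSA/RO-20-1724 with or without 20 nM CXCL16, 30 min at room temperature. Eu-cAMP tracer and ULight anti-cAMP antibody added, read after 30 min. Curve fit with Hill slope 1; ≥2 independent runs.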
Target sequence in this assay (O00574 whole entry): as above

[4] = biological target: T1, C-X-C chemokine receptor type 6; test: Antagonist activity at Prolink-tagged human CXCR6 receptor assessed as inhibition of forskolin-induced cAMP accumulation by DiscoveRx cell based assay relative to control; format: functional; set-up: concentration or dose not given beside the values
Outline: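 CXCR6 β-arrestin cells in OptiMEM with 2% FBS, 500 cells/well, grown overnight; compounds added, then forskolin with 20 nM CXCL16 (stock concentrations) in HBSS/HEPES/BSA with RO-20-1724, 30 min at room temperature. cAMP read by LANCE Ultra TR-FRET after a further 30 min. Hill slope fixed at 1; at least two runs on different days, averaged pIC50 ± SD.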
Target sequence in this assay (O00574 whole entry, looked up): as the sequence (O00574 whole entry) above

[5] = biological target: T2, C-C chemokine receptor type 6 (Homo sapiens, UniProt P51684); test: Antagonist activity at human CCR6
T2 sequence (P51684 whole entry): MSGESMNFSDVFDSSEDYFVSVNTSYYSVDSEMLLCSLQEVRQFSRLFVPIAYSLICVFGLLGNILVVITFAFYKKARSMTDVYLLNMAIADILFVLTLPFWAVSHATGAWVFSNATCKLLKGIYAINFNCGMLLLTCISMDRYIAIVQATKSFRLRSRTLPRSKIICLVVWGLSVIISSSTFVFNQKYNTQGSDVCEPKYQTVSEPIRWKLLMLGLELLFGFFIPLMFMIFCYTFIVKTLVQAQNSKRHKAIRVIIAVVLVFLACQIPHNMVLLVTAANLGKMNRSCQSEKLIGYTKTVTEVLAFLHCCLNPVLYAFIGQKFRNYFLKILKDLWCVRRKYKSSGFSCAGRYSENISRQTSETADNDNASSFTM

[6] = biological target: T3, C-X-C chemokine receptor type 5 (Homo sapiens, UniProt P32302); test: Antagonist activity at human CXCR5
T3 sequence (P32302 whole entry): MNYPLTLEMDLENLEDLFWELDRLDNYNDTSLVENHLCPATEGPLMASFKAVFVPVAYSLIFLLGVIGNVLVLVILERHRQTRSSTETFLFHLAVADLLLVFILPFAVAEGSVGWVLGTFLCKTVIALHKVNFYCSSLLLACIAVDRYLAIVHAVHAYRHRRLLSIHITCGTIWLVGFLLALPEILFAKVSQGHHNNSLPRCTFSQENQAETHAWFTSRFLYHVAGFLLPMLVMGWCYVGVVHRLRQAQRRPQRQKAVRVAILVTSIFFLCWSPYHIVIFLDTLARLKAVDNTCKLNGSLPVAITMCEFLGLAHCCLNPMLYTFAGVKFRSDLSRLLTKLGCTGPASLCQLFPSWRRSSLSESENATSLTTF

[7] = biological target: C-X-C chemokine receptor type 4 (Homo sapiens, UniProt P61073); test: Antagonist activity at human CXCR4
[8] = biological target: T4, C-X-C chemokine receptor type 6 (Mus musculus, UniProt Q9EQ16); test: Antagonist activity at mouse CXCR6 by DiscoveRx cell based beta-arrestin assay
T4 sequence (Q9EQ16 whole entry): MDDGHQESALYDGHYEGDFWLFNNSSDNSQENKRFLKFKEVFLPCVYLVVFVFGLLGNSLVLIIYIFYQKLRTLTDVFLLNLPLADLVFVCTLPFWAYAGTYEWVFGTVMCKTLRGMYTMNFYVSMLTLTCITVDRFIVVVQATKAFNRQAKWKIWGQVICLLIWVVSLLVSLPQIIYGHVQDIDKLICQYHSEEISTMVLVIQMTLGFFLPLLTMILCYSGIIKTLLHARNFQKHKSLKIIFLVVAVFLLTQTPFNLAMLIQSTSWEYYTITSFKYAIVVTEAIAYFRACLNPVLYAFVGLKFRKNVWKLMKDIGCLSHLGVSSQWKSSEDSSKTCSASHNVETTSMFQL

[9] = biological target: T1, C-X-C chemokine receptor type 6; test: Inhibition of CXCR6-mediated cell invasion in human SKHEP1 cells after 72 hrs by transwell assay; format: cell-based; conditions: SK-HEP1
Outline: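 SK-HEP-1 cells, 100k/well in 0.2% FBS, seeded in upper chamber of a chemotaxis plate coated with matrigel (250 μg/ml). CXCL16 (0.6 μg/ml) in lower chamber; compound in both chambers. Kept at 37 °C, 5% CO2 and imaged hourly in IncuCyte. Migration quantified as confluence from phase-contrast images.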
Target sequence in this assay (O00574 whole entry, looked up): as the sequence (O00574 whole entry) above

C-X-C chemokine receptor type 4, sequence (P61073 whole entry): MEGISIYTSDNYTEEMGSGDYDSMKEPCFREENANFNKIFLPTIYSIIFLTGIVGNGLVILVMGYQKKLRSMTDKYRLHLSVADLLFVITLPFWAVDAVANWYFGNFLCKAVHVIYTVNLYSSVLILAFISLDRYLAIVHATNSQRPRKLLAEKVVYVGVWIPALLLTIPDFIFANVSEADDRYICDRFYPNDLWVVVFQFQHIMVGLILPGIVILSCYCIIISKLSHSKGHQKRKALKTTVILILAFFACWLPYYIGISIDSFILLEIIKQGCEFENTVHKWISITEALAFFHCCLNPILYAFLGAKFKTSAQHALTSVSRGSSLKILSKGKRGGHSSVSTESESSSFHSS

**Q.** For `COc1cc(C(=O)N[C@@H]2C[C@H]3CCC[C@@H](C2)N3CC(=O)Nc2ccccc2Cl)cc(OC)c1OC`, which IC50 [1] is on record?
**A.** 0.14 µM

**Q.** And the inhibition ([2]; concentration not given here)?
**A.** 100%

**Q.** And the IC50 [3]?
**A.** 1.4 µM

**Q.** And the inhibition ([4]; concentration not given here)?
**A.** 102%

**Q.** What about the IC50 [5] of the same compound?
**A.** > 80 µM

**Q.** What about the IC50 [6] of the same compound?
**A.** > 80 µM

**Q.** And the IC50 [7]?
**A.** > 80 µM

**Q.** What about the IC50 [8] of the same compound?
**A.** 18 µM

**Q.** What does the source list for `COc1cc(C(=O)N[C@@H]2C[C@H]3CCC[C@@H](C2)N3Cc2nc3c(Cl)cccc3s2)cc(OC)c1OC`?
**A.** IC50 [1]: 0.13 µM; inhibition ([2]; concentration not given here): 103%; IC50 [3]: 0.9 µM; inhibition ([4]; concentration not given here): 95%; inhibition [9]: Active

**Q.** Which IC50 [1] does the source give for `O=C(CN1[C@@H]2CCC[C@H]1C[C@H](NC(=O)c1ccccc1)C2)Nc1ccccc1` here?
**A.** > 40 µM

**Q.** And the inhibition [2]?
**A.** inactive

**Q.** And the IC50 [3]?
**A.** > 80 µM

**Q.** What about the inhibition [4] of the same compound?
**A.** inactive

**Q.** And the inhibition [9]?
**A.** inactive

**Q.** Which results are given for `COc1cc(C(=O)N[C@H]2C[C@H]3CCC[C@@H](C2)N3CC(=O)Nc2ccccc2)cc(OC)c1OC`?
**A.** IC50 [1]: > 40 µM; inhibition [2]: inactive; IC50 [3]: 40.9 µM; inhibition ([4]; concentration not given here): 70%

**Q.** For `COc1cc(C(=O)N[C@@H]2C[C@H]3CCC[C@@H](C2)N3Cc2cc3ccccc3s2)cc(OC)c1OC`, which IC50 [1] is on record?
**A.** 0.9 µM

**Q.** And the inhibition ([2]; concentration not given here)?
**A.** 93%

**Q.** What about the IC50 [3] of the same compound?
**A.** 25 µM

**Q.** What about the inhibition ([4]; concentration not given here) of the same compound?
**A.** 49%

**Q.** Which results are given for `COc1cc(C(=O)N[C@@H]2C[C@H]3CCC[C@@H](C2)N3Cc2nc3ccccc3o2)cc(OC)c1OC`?
**A.** IC50 [1]: 6.9 µM; inhibition ([2]; concentration not given here): 83%; IC50 [3]: > 50 µM; inhibition ([4]; concentration not given here): 26%

**Q.** Which results are given for `COc1cc(OC)cc(C(=O)N[C@@H]2C[C@H]3CCC[C@@H](C2)N3CC(=O)Nc2ccc(Cl)cc2)c1`?
**A.** IC50 [1]: > 40 µM; inhibition [2]: inactive; IC50 [3]: > 40 µM; inhibition [4]: inactive

**Q.** How did the IC50 [1] turn out when `COc1ccc(CN2[C@@H]3CCC[C@H]2C[C@H](NC(=O)c2cc(OC)c(OC)c(OC)c2)C3)cc1` was run?
**A.** > 50 µM

**Q.** What about the inhibition [2] of the same compound?
**A.** inactive

**Q.** What about the IC50 [3] of the same compound?
**A.** > 50 µM

**Q.** What about the inhibition [4] of the same compound?
**A.** inactive

**Q.** For `COc1cc(C(=O)N[C@@H]2C[C@H]3CCC[C@@H](C2)N3CC(=O)Nc2cccc(Br)c2)cc(OC)c1OC`, which IC50 [1] is on record?
**A.** 0.35 µM

**Q.** And the inhibition ([2]; concentration not given here)?
**A.** 104%

**Q.** And the IC50 [3]?
**A.** 3.8 µM

**Q.** And the inhibition ([4]; concentration not given here)?
**A.** 92%

**Q.** `COc1cc(C(=O)N[C@@H]2C[C@H]3CCC[C@@H](C2)N3CC(=O)Nc2cccc(F)c2)cc(OC)c1OC` was tested. Which IC50 [1] did it give?
**A.** 0.84 µM

**Q.** What about the inhibition ([2]; concentration not given here) of the same compound?
**A.** 104%

**Q.** And the IC50 [3]?
**A.** 8.5 µM

**Q.** What about the inhibition ([4]; concentration not given here) of the same compound?
**A.** 103%

**Q.** For `COc1ccc(NC(=O)CN2[C@@H]3CCC[C@H]2C[C@H](NC(=O)c2cc(OC)c(OC)c(OC)c2)C3)cc1`, which IC50 [1] is on record?
**A.** 19 µM

**Q.** What about the inhibition ([2]; concentration not given here) of the same compound?
**A.** 76%

**Q.** And the IC50 [3]?
**A.** > 40 µM

**Q.** What about the inhibition [4] of the same compound?
**A.** inactive

**Q.** Which results are given for `COc1cc(C(=O)NC2CCN(CC(=O)Nc3ccccc3)CC2)cc(OC)c1OC`?
**A.** IC50 [1]: > 40 µM; inhibition [2]: inactive; IC50 [3]: > 40 µM; inhibition [4]: inactive

**Q.** What does the source list for `COc1cc(C(=O)N[C@@H]2C[C@H]3CCC[C@@H](C2)N3CC(=O)c2nc3ccccc3s2)cc(OC)c1OC`?
**A.** IC50 [1]: 12.7 µM; inhibition ([2]; concentration not given here): 75%; IC50 [3]: > 50 µM; inhibition [4]: inactive

**Q.** With `COc1cc(C(=O)N[C@@H]2C[C@H]3CCC[C@@H](C2)N3CC(=O)Nc2cc(Cl)cc(Cl)c2)cc(OC)c1OC` as the compound, how does the IC50 [1] read?
**A.** 0.31 µM

**Q.** What about the inhibition ([2]; concentration not given here) of the same compound?
**A.** 104%

**Q.** And the IC50 [3]?
**A.** 1.3 µM

**Q.** What about the inhibition ([4]; concentration not given here) of the same compound?
**A.** 96%

**Q.** Which results are given for `COc1cc(C(=O)N[C@@H]2C[C@H]3CCC[C@@H](C2)N3CC(=O)Nc2ccccc2C(F)(F)F)cc(OC)c1OC`?
**A.** IC50 [1]: 0.64 µM; inhibition ([2]; concentration not given here): 101%; IC50 [3]: 7.9 µM; inhibition ([4]; concentration not given here): 105%

**Q.** Which results are given for `COc1cc(C(=O)N[C@@H]2C[C@H]3CCC[C@@H](C2)N3CC(=O)Nc2ccc(F)cc2)cc(OC)c1OC`?
**A.** IC50 [1]: 5.8 µM; inhibition ([2]; concentration not given here): 100%; IC50 [3]: 30.7 µM; inhibition ([4]; concentration not given here): 90%

**Q.** With `COc1cc(C(=O)N[C@@H]2C[C@H]3CCC[C@@H](C2)N3Cc2nc3ccccc3[nH]2)cc(OC)c1OC` as the compound, how does the IC50 [1] read?
**A.** 10.5 µM

**Q.** What about the inhibition ([2]; concentration not given here) of the same compound?
**A.** 84%

**Q.** And the IC50 [3]?
**A.** > 40 µM

**Q.** What about the inhibition [4] of the same compound?
**A.** inactive

**Q.** `COc1ccccc1CN1[C@@H]2CCC[C@H]1C[C@H](NC(=O)c1cc(OC)c(OC)c(OC)c1)C2` was tested. Which IC50 [1] did it give?
**A.** > 50 µM

**Q.** And the inhibition [2]?
**A.** inactive

**Q.** And the IC50 [3]?
**A.** > 50 µM

**Q.** And the inhibition [4]?
**A.** inactive

**Q.** `COc1cc(C(=O)N[C@@H]2C[C@H]3CCC[C@@H](C2)N3Cc2cn3ccccc3n2)cc(OC)c1OC` was tested. Which IC50 [1] did it give?
**A.** > 50 µM

**Q.** And the inhibition [2]?
**A.** inactive

**Q.** And the IC50 [3]?
**A.** > 50 µM

**Q.** What about the inhibition [4] of the same compound?
**A.** inactive

**Q.** Which IC50 [1] does the source give for `COc1cc(C(=O)N[C@@H]2C[C@H]3CCC[C@@H](C2)N3Cc2cccc(Cl)c2)cc(OC)c1OC` here?
**A.** 9.5 µM

**Q.** What about the inhibition ([2]; concentration not given here) of the same compound?
**A.** 97%

**Q.** And the IC50 [3]?
**A.** 14.8 µM

**Q.** And the inhibition ([4]; concentration not given here)?
**A.** 100%
